ChEMBL document CHEMBL1156110, “Novel N-hydroxybenzamide-based HDAC inhibitors with branched CAP group” (Bioorg Med Chem Lett, 2009)
Active and inactive are the calls of the source. No cut-off for these calls is given here.

Key:
U-937 [1] = experiment: Cell cycle arrest in human U937 cells assessed as accumulation at G1 phase at 5 uM after 30 hrs by FACS; format: functional, cell-based
[2] = target: Histone deacetylase (Homo sapiens) (UniProt Q13547+O15379+Q9UBN7+Q92769+Q9UQL6+Q8WUI4+Q9BY41+Q96DB2+P56524+Q9UKV0+Q969S8); experiment: Inhibition of HDAC in human U937 cells assessed as histone H3 acetylation at 5 uM after 24 hrs by Western blot; format: cell-based; details: U-937
Method in brief: (§1)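 Human leukemia U937 cells exposed to 5 µM for 24 h. Acetyl-histone H3 was read by Western blot as a class I HDAC marker, and acetyl-α-tubulin as an HDAC6 marker.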

HCT-116 = experiment: Antiproliferative activity against human HCT116 cells after 48 hrs by MTT assay; format: functional; details: HCT-116, 48 h
A549 = experiment: Antiproliferative activity against human A549 cells after 48 hrs by MTT assay; format: functional; details: A549, 48 h
[3] = Inhibition of HDAC
HepG2 = experiment: Antiproliferative activity against human HepG2 cells after 48 hrs by MTT assay; format: functional; details: HepG2, 48 h
U-937 [4] = experiment: Induction of p21WAF1/CIP1 expression in human U937 cells at 5 uM after 24 hrs by Western blot; format: functional, cell-based
[5] = target: T1, Protein deacetylase HDAC6 (Homo sapiens) (UniProt Q9UBN7); experiment: Inhibition of HDAC6 in human U937 cells assessed as alpha-tubulin acetylation at 5 uM after 24 hrs by Western blot; format: cell-based; details: U-937; method in brief: as §1
T1 sequence (whole entry): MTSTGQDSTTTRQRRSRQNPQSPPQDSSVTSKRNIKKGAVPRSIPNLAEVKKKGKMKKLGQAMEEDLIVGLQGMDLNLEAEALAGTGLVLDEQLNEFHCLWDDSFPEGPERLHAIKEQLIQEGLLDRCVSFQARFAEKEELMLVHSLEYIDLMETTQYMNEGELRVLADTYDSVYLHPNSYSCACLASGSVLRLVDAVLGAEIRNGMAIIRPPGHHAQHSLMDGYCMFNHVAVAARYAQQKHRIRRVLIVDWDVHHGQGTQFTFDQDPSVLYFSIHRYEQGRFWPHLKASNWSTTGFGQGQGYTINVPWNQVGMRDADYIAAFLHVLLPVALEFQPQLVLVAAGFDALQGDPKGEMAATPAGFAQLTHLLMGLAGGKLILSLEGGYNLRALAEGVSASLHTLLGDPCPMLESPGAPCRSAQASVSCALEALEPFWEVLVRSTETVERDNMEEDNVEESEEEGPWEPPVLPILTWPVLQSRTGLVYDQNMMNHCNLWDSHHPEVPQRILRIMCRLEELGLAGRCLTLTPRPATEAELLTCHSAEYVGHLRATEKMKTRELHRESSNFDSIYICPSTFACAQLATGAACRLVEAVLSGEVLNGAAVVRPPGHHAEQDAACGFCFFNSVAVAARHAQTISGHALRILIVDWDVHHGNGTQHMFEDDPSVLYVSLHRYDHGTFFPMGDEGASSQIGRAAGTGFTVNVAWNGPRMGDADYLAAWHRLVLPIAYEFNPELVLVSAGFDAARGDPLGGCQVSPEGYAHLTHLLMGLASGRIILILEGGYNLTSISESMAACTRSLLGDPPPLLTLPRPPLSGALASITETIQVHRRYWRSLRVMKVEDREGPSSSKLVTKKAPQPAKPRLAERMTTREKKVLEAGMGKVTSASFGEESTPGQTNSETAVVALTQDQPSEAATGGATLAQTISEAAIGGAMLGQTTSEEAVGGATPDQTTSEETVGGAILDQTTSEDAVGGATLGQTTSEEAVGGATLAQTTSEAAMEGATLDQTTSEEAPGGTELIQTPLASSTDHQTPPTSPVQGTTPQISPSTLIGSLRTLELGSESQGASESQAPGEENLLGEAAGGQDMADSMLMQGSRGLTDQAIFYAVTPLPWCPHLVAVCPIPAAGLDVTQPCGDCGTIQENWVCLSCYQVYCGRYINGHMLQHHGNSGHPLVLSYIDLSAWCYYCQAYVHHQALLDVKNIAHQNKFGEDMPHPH

PC-3 = experiment: Antiproliferative activity against human PC3 cells after 48 hrs by MTT assay; format: functional; details: PC-3, 48 h
Histone deacetylase 1 = Histone deacetylase 1 (Homo sapiens, UniProt Q13547); experiment: Inhibition of human recombinant HDAC1 expressed in baculovirus
Chain of Histone deacetylase 1 (Q13547 whole entry): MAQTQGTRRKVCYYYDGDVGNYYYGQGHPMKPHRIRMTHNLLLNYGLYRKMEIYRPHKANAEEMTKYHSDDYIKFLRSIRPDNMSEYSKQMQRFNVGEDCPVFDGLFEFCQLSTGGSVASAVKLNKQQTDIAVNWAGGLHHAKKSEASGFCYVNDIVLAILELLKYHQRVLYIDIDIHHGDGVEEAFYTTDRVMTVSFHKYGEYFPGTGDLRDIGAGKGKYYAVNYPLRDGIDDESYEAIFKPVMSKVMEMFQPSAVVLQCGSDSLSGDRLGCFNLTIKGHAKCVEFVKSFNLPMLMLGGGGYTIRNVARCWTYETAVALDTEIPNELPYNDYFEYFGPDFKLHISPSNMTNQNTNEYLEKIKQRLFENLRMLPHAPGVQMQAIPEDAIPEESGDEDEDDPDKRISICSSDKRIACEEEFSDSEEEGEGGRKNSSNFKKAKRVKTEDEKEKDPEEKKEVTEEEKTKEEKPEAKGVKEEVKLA

U-937 [6] = experiment: Induction of granulocytic differentiation in human U937 cells assessed as CD11c positive PI negative cells at 5 uM after 30 hrs by FACS; format: functional, cell-based
Method in brief: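 U937 human leukemia cells treated 30 h at 5 µM; differentiation scored by FACS as the percentage of CD11c-positive, PI-negative cells; values are the mean of four independent replicates.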

Histone deacetylase 4 = Histone deacetylase 4 (Homo sapiens, UniProt P56524); experiment: Inhibition of human recombinant his tagged HDAC4 expressed in baculovirus
Chain of Histone deacetylase 4 (P56524 whole entry): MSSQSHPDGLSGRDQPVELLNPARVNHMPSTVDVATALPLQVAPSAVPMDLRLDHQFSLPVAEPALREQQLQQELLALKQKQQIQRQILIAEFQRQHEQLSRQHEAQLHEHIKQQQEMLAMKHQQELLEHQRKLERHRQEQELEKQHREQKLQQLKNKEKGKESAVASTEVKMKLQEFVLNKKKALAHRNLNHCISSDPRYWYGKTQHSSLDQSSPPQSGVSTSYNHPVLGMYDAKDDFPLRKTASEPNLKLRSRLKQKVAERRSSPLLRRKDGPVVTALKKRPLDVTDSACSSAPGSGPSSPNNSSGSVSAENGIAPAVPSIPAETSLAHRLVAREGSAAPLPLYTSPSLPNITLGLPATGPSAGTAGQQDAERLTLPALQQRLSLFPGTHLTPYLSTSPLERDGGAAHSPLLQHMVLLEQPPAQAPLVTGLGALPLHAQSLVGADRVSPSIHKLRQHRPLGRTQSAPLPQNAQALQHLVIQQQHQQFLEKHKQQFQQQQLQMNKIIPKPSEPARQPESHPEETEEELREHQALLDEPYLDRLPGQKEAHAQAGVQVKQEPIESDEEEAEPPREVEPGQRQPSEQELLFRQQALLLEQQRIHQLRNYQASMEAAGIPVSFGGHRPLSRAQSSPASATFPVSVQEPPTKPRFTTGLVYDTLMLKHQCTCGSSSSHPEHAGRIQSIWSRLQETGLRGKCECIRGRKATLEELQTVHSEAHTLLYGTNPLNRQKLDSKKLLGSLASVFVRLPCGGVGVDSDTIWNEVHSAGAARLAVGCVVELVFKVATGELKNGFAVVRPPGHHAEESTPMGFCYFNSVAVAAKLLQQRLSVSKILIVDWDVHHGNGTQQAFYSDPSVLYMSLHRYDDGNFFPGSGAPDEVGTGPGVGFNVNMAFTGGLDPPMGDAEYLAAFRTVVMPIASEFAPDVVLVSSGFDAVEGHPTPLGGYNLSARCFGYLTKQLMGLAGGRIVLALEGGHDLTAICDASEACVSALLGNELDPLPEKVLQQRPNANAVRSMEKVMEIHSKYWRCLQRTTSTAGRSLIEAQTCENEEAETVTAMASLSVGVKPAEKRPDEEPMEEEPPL

U-937 [7] = experiment: Induction of apoptosis in human U937 cells at 5 uM after 30 hrs by propidium iodide and annexin V staining; format: functional, cell-based
U-937 [8] = experiment: Cell cycle arrest in human U937 cells assessed as accumulation at S phase at 5 uM after 30 hrs by FACS; format: functional, cell-based

Cc1ccc(-c2cnc(N(CCCOc3ccccc3)Cc3ccc(C(=O)NO)cc3)s2)cc1
Activity (U-937 [1]): Active | inhibition [2]: Active | GI50 (HCT-116): 4.14 µM | GI50 (A549): 2.53 µM | IC50 [3]: 195 nM | GI50 (HepG2): 23.4 µM | Activity (U-937 [4]): Active | inhibition [5]: Active | GI50 (PC-3): 17.5 µM

CCN(Cc1ccc(C(=O)NO)cc1)c1ncc(-c2ccc(C)cc2)s1
GI50 (HCT-116): 6.87 µM | GI50 (A549): 2.7 µM | IC50 [3]: 54 nM | GI50 (HepG2): 1.12 µM | GI50 (PC-3): 10.3 µM

Cc1ccc(-c2cnc(N(Cc3ccc(C(=O)NO)cc3)C(C)C)s2)cc1
GI50 (HCT-116): 7.8 µM | GI50 (A549): 3.83 µM | IC50 [3]: 168 nM | GI50 (HepG2): 2.18 µM | GI50 (PC-3): 1.15 µM

Cc1ccc(OCCN(Cc2ccc(C(=O)NO)cc2)c2ncc(-c3ccc(C)cc3)s2)cc1
Activity (U-937 [1]): Active | inhibition [2]: Active | GI50 (HCT-116): 17.3 µM | GI50 (A549): 11.2 µM | IC50 [3]: 101 nM | GI50 (HepG2): 11.5 µM | IC50 (Histone deacetylase 1): 1050 nM | Activity (U-937 [4]): Active | Activity (U-937 [6]): Active | inhibition [5]: Active | GI50 (PC-3): 5.57 µM | IC50 (Histone deacetylase 4): > 50 µM | Activity (U-937 [7]): Active

CCCCCCN(Cc1ccc(C(=O)NO)cc1)c1ncc(-c2ccc(C)cc2)s1
GI50 (HCT-116): 4.85 µM | GI50 (A549): 3.71 µM | IC50 [3]: 2790 nM | GI50 (HepG2): 7.42 µM | GI50 (PC-3): 5.27 µM

CCCCN(Cc1ccc(C(=O)NO)cc1)c1ncc(-c2ccc(C)cc2)s1
GI50 (HCT-116): 8.78 µM | GI50 (A549): 4.78 µM | IC50 [3]: 1350 nM | GI50 (HepG2): 4.3 µM | GI50 (PC-3): 6.41 µM

CCCN(Cc1ccc(C(=O)NO)cc1)c1ncc(-c2ccc(C)cc2)s1
GI50 (HCT-116): 5.8 µM | GI50 (A549): 3.31 µM | IC50 [3]: 52 nM | GI50 (HepG2): 2.55 µM | GI50 (PC-3): 9.16 µM

Cc1ccc(OCCCN(Cc2ccc(C(=O)NO)cc2)c2ncc(-c3ccc(C)cc3)s2)cc1
Activity (U-937 [1]): Active | inhibition [2]: Active | GI50 (HCT-116): 12.6 µM | GI50 (A549): 32.5 µM | IC50 [3]: 1070 nM | GI50 (HepG2): 12.2 µM | Activity (U-937 [4]): Active | inhibition [5]: Active | GI50 (PC-3): 9.33 µM

Cc1ccc(-c2cnc(N(Cc3ccc(C(=O)NO)cc3)CC(C)C)s2)cc1
GI50 (HCT-116): 5.9 µM | GI50 (A549): 20.4 µM | IC50 [3]: 494 nM | GI50 (HepG2): 7.42 µM | GI50 (PC-3): 9.34 µM

CCCCCN(Cc1ccc(C(=O)NO)cc1)c1ncc(-c2ccc(C)cc2)s1
GI50 (HCT-116): 23.3 µM | GI50 (A549): 9.14 µM | IC50 [3]: 4330 nM | GI50 (HepG2): 7.02 µM | GI50 (PC-3): 5.06 µM

CCCCCCCCN(Cc1ccc(C(=O)NO)cc1)c1ncc(-c2ccc(C)cc2)s1
GI50 (HCT-116): 6.5 µM | GI50 (A549): 4.63 µM | IC50 [3]: 1590 nM | GI50 (HepG2): 8.76 µM | GI50 (PC-3): 13.3 µM

Cc1ccc(-c2cnc(N(Cc3ccccc3)Cc3ccc(C(=O)NO)cc3)s2)cc1
GI50 (HCT-116): 48.8 µM | GI50 (A549): 4.41 µM | IC50 [3]: 3110 nM | GI50 (HepG2): 34 µM | GI50 (PC-3): 10.3 µM

Cc1ccc(-c2cnc(N(CCOc3ccccc3)Cc3ccc(C(=O)NO)cc3)s2)cc1
Activity (U-937 [1]): Active | inhibition [2]: Active | GI50 (HCT-116): 8.81 µM | GI50 (A549): 14 µM | IC50 [3]: 41 nM | GI50 (HepG2): 12 µM | IC50 (Histone deacetylase 1): 2300 nM | Activity (U-937 [4]): Active | Activity (U-937 [6]): Active | inhibition [5]: inactive | GI50 (PC-3): 7.86 µM | IC50 (Histone deacetylase 4): > 50 µM | Activity (U-937 [7]): Active

Cc1ccc(-c2cnc(N(CCCCOc3ccccc3)Cc3ccc(C(=O)NO)cc3)s2)cc1
Activity (U-937 [1]): Active | inhibition [2]: Active | GI50 (HCT-116): 0.68 µM | GI50 (A549): 14.2 µM | IC50 [3]: 57 nM | GI50 (HepG2): 16.6 µM | inhibition [5]: Active | GI50 (PC-3): 10.3 µM

O=C(CCCCCCC(=O)Nc1ccccc1)NO [VORINOSTAT]
GI50 (HCT-116): 2.69 µM | GI50 (A549): > 200 µM | IC50 [3]: 53 nM | GI50 (HepG2): 63.5 µM | GI50 (PC-3): 8.17 µM

Cc1ccc(OCCCCN(Cc2ccc(C(=O)NO)cc2)c2ncc(-c3ccc(C)cc3)s2)cc1
GI50 (HCT-116): 0.58 µM | GI50 (A549): 8.63 µM | Activity (U-937 [8]): Active | IC50 [3]: 1670 nM | GI50 (HepG2): 11 µM | Activity (U-937 [6]): Active | GI50 (PC-3): 1.22 µM | Activity (U-937 [7]): Active
